According to ChEMBL document CHEMBL2034818, “Synthesis and evaluation of boronic acids as inhibitors of Penicillin Binding Proteins of classes A, B and C” (Bioorg Med Chem, 2012):
Positions count from the first letter of the chain named. pIC50, pKi: −log10 of the molar value.

Assays:
[1] = target: D-alanyl-D-alanine carboxypeptidase (Actinomadura sp. R39) (UniProt P39045); experiment: Inhibition of Actinomadura sp. R39 PBP using S2d as substrate assessed as residual activity at 1 mM incubated for 60 mins prior to substrate addition by DTNB-based spectrophotometry
D-alanyl-D-alanine carboxypeptidase (Actinomadura sp. R39), sequence (P39045 whole entry): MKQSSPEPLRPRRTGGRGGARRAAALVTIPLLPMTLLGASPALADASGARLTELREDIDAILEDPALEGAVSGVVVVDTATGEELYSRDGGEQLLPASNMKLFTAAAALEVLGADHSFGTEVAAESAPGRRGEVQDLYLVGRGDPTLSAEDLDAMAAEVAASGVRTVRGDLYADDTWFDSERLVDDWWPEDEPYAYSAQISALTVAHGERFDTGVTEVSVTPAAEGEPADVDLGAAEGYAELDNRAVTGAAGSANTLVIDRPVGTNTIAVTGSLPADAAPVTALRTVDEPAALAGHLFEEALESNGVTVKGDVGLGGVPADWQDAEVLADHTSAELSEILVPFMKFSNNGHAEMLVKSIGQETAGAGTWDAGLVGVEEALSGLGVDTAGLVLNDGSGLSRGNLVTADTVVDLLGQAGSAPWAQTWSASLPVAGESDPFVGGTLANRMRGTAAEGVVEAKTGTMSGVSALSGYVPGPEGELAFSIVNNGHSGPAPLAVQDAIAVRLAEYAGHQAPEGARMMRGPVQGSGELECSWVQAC
Summary of the method: (§1)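 R39 (Actinomadura, prepared per Granier), 3.5 nM, pre-incubated with inhibitor 60 min at 25 °C in 10 mM sodium phosphate pH 7.2, 100 mM NaCl, 100 mM D-alanine, 0.01 mg/mL BSA; inhibitors from DMF stock, 1% DMF final. Residual activity from initial rate of S2d (1 mM) hydrolysis with DTNB (1 mM), read at 412 nm, corrected for spontaneous hydrolysis; triplicates, uninhibited control six replicates per plate.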

[2] = target: T1, Penicillin-binding protein 2X (Streptococcus pneumoniae R6) (UniProt P59676); experiment: Inhibition of penicillin-sensitive Streptococcus pneumoniae R6 PBP2x using S2d as substrate assessed as residual activity at 1 mM incubated for 60 mins prior to substrate addition by DTNB-based spectrophotometry
T1 sequence (whole entry): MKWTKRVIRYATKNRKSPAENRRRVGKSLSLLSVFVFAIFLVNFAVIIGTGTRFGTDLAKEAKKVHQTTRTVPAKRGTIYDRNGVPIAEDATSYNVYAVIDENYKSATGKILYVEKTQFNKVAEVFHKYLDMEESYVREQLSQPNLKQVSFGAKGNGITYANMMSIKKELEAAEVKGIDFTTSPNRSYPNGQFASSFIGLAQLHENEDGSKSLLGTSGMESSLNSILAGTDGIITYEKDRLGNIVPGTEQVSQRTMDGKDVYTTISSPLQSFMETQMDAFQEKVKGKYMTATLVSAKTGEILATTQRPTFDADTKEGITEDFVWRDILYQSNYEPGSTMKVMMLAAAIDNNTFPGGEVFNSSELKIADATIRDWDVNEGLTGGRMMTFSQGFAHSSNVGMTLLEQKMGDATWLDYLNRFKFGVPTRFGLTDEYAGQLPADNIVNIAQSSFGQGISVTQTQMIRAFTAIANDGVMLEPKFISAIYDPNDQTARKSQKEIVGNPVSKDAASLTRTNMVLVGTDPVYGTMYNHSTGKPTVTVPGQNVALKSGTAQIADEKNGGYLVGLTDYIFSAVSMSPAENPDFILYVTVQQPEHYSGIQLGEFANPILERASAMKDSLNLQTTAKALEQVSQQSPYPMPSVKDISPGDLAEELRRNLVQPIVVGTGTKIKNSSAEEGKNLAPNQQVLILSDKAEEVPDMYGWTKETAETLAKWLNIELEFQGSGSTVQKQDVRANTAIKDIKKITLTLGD
Summary of the method: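 S. pneumoniae PBP2x-R6, 0.09 µM, pre-incubated with inhibitor in 10 mM sodium phosphate pH 7.0 with 0.01 mg/mL BSA, 60 min, 25 °C; 1% DMF final. S2d (1 mM) plus DTNB (1 mM) then added; residual activity taken from initial hydrolysis rate at 412 nm, corrected for spontaneous hydrolysis; triplicates, six no-inhibitor controls per plate.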

Streptococcus pneumoniae [3] = experiment: Inhibition of Streptococcus pneumoniae PBP1b assessed as residual activity at 1mM incubated for 60 mins prior to fluoresceyl-ampicillin labelling measured after 20 mins by SDS-PAGE analysis in the presence of triton X 100
Summary of the method: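 Assay A: purified S. pneumoniae PBP1b (0.7 µM) pre-incubated with inhibitor in 10 mM sodium phosphate pH 7.0, 60 min, 25 °C, 0.01% Triton X-100. Remaining active enzyme labelled with fluoresceyl-ampicillin (10 µM), 20 min; reaction stopped, run on SDS-PAGE, fluorescence of the band quantified as residual activity.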

[4] = target: T2, Penicillin-binding protein 2x (Streptococcus pneumoniae serotype 4 (strain ATCC BAA-334 / TIGR4)) (UniProt P14677); experiment: Inhibition of penicillin-resistant Streptococcus pneumoniae 5204 PBP2x using S2d as substrate assessed as residual activity at 1 mM incubated for 4 hrs prior to substrate addition by DNTB-based spectrophotometry in the presence of triton X 100
T2 sequence (whole entry): T1 sequence (whole entry) with M385T

Staphylococcus aureus = experiment: Inhibition of penicillin-resistant Staphylococcus aureus PBP2a assessed as residual activity at 1 mM incubated for 4 hrs prior to prior to fluoresceyl-ampicillin labelling measured after 20 mins by SDS-PAGE analysis
Enterococcus faecium = experiment: Inhibition of penicillin-resistant Enterococcus faecium PBP5fm assessed as residual activity at 1 mM incubated for 4 hrs prior to prior to fluoresceyl-ampicillin labelling measured after 20 mins by SDS-PAGE analysis
[5] = target: D-alanyl-D-alanine carboxypeptidase (Actinomadura sp. R39) (UniProt P39045); experiment: Inhibition of Actinomadura sp. R39 PBP using S2d as substrate assessed as residual activity at 1 mM incubated for 60 mins prior to substrate addition by DTNB-based spectrophotometry in presence of triton X 100; summary of the method: as §1
[6] = target: T2, Penicillin-binding protein 2x (Streptococcus pneumoniae serotype 4 (strain ATCC BAA-334 / TIGR4)); experiment: Inhibition of penicillin-resistant Streptococcus pneumoniae 5204 PBP2x using S2d as substrate assessed as residual activity at 1 mM incubated for 4 hrs prior to substrate addition by DNTB-based spectrophotometry
[7] = target: T3, D-alanyl-D-alanine carboxypeptidase (Actinomadura sp. R39, UniProt P39045); experiment: Inhibition of Actinomadura sp. R39 PBP using S2d as substrate incubated for 60 mins prior to substrate addition by DTNB-based spectrophotometry
T3 sequence (P39045 whole entry): as the sequence (P39045 whole entry) above
Summary of the method: (§2)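 PBP purified per earlier method. Pre-incubation: enzyme with inhibitor (DMF stock, 1% DMF final) at 25 °C for 60 min. Buffer for R39 (3.5 nM): 10 mM sodium phosphate pH 7.2, 100 mM NaCl, 100 mM D-alanine, 0.01 mg/mL BSA. Buffer for PBP2xR6: 10 mM sodium phosphate pH 7.0, 0.01 mg/mL BSA. S2d (1 mM) and DTNB (1 mM) then added. Initial hydrolysis rate read at 412 nm. Triplicates. IC50 by non-linear regression of residual activity over a concentration range, with 0.01% Triton X-100.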

Streptococcus pneumoniae [8] = experiment: Inhibition of Streptococcus pneumoniae PBP1b using PATP thioester as substrate assessed as residual activity at 100 uM incubated for 60 mins prior to substrate addition by DNTB-based spectrophotometry in the presence of triton X 100
Summary of the method: (§3)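 Assay B: S. pneumoniae PBP1b (0.2 µM) pre-incubated with inhibitor 60 min at 25 °C in 10 mM sodium phosphate pH 7.0, 100 mM D-alanine, 0.01 mg/mL BSA, 0.01% Triton X-100. Residual activity from initial rates of PATP thioester (5 mM) hydrolysis with DTNB (1.0 mM); IC50 by non-linear regression of residual activity across concentrations.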

Streptococcus pneumoniae [9] = experiment: Inhibition of Streptococcus pneumoniae PBP1b using PATP thioester as substrate assessed as residual activity at 1 mM incubated for 60 mins prior to substrate addition by DNTB-based spectrophotometry in the presence of triton X 100; summary of the method: as §3
[10] = target: T3, D-alanyl-D-alanine carboxypeptidase; experiment: Binding affinity to Actinomadura sp. R39 PBP
[11] = target: T1, Penicillin-binding protein 2X (Streptococcus pneumoniae R6); experiment: Inhibition of penicillin-sensitive Streptococcus pneumoniae R6 PBP2x using S2d as substrate assessed as residual activity at 1 mM incubated for 60 mins prior to substrate addition by DTNB-based spectrophotometry in presence of triton X 100
Summary of the method: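 PBP2xR6 (0.09 µM) pre-incubated with inhibitor for 60 min at 25 °C in 10 mM sodium phosphate pH 7.0, 0.01 mg/mL BSA, with 0.01% Triton X-100. 1% DMF final. S2d (1 mM) and DTNB (1 mM) then added. Initial hydrolysis rate read at 412 nm. Triplicates. Uninhibited activity from six replicates per plate.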

[12] = target: T4, Penicillin-binding protein 2X (Streptococcus pneumoniae R6, UniProt P59676); experiment: Inhibition of penicillin-sensitive Streptococcus pneumoniae R6 PBP2x using S2d as substrate incubated for 60 mins prior to substrate addition by DTNB-based spectrophotometry; summary of the method: as §2
T4 sequence (P59676 whole entry): T1 sequence (whole entry)

[13] = Inhibition of Streptococcus pneumoniae PBP1b using PATP thioester as substrate incubated for 60 mins prior to substrate addition by DNTB-based spectrophotometry in the presence of triton X 100; summary of the method: as §3

Work on `COc1ccc(C(=O)NCB(O)O)cc1OC` yielded an Activity [1] of 81%, an Activity [2] of 82% and an Activity (Streptococcus pneumoniae [3]) of 90%. For the same compound, the Activity [4] was 98%, the Activity (Staphylococcus aureus) was 75% and the Activity (Enterococcus faecium) was 78%.
For `O=C(NCB(O)O)c1ccccc1`, the Activity [5] was 80%, the Activity [2] was 78% and the Activity (Streptococcus pneumoniae [3]) was 56%. For the same compound, the Activity [6] was 81%, the Activity (Staphylococcus aureus) was 81% and the Activity (Enterococcus faecium) was 79%.
Compound `NCB(O)O` has an Activity [1] of 99%.
With `O=C(NCB(O)O)c1ccccc1F` the pIC50 [7] was 3.30, the Activity [1] was 30% and the Activity [2] was 56%. The Activity (Streptococcus pneumoniae [8]) was 14%, the Activity [4] was 106% and the Activity (Staphylococcus aureus) was 88%. For the same compound, the Activity (Enterococcus faecium) was 83%.
For `COc1ccccc1C(=O)NCB(O)O`, the Activity [1] was 43%, the Activity [2] was 86% and the Activity (Streptococcus pneumoniae [9]) was 1%. For the same compound, the Activity (Streptococcus pneumoniae [8]) was 67% and the Activity [6] was 99%.
`O=C(Cc1ccccc1)NCB(O)O` gave a pIC50 [7] of 3.49, an Activity [1] of 29% and an Activity [2] of 57%. For the same compound, the Activity (Streptococcus pneumoniae [9]) was 56%, the Activity [4] was 97% and the pKi [10] was 3.90. For the same compound, the Activity (Staphylococcus aureus) was 90% and the Activity (Enterococcus faecium) was 83%.
Work on `CC(=O)NCB(O)O` yielded an Activity [1] of 74%, an Activity [2] of 100% and an Activity (Streptococcus pneumoniae [9]) of 87%. The Activity [6] was 97%.
Work on `COc1ccc(C(=O)NCB(O)O)c(OC)c1` yielded an Activity [5] of 69%, an Activity [11] of 69% and an Activity (Streptococcus pneumoniae [3]) of 18%. It also gave an Activity (Streptococcus pneumoniae [8]) of 76%, an Activity [4] of 97% and an Activity (Staphylococcus aureus) of 91%. For the same compound, the Activity (Enterococcus faecium) was 86%.
With `O=C(NCB(O)O)c1ccccc1[N+](=O)[O-]` the pIC50 [7] was 6.22, the Activity [5] was 0% and the pIC50 [12] was 3.86. For the same compound, the Activity [11] was 21%, the Activity (Streptococcus pneumoniae [8]) was 24% and the Activity [4] was 108%. It also gave a pKi [10] of 6.44, an Activity (Staphylococcus aureus) of 92% and an Activity (Enterococcus faecium) of 88%.
With `COc1cccc(OC)c1C(=O)NCC(=O)O` the Activity [1] was 87%.
With `O=C(NCB(O)O)c1ccc(Cl)cc1` the Activity [1] was 73%, the Activity [2] was 89% and the Activity (Streptococcus pneumoniae [3]) was 29%. For the same compound, the Activity (Streptococcus pneumoniae [8]) was 70%, the Activity [6] was 101% and the Activity (Staphylococcus aureus) was 100%. It also gave an Activity (Enterococcus faecium) of 93%.
`O=C(NCB(O)O)c1ccccc1C(F)(F)F` gave a pIC50 [7] of 4.82, an Activity [1] of 5% and a pIC50 [12] of 3.32. It also gave an Activity [2] of 44%, an Activity (Streptococcus pneumoniae [3]) of 69% and an Activity [6] of 109%.
For `O=C(Cc1ccc(Cl)cc1)NCB(O)O`, the Activity [1] was 71%, the pIC50 [12] was 3.42 and the Activity [2] was 32%. The Activity (Streptococcus pneumoniae [3]) was 20%, the Activity (Streptococcus pneumoniae [8]) was 69% and the Activity [4] was 82%. It also gave an Activity (Staphylococcus aureus) of 89% and an Activity (Enterococcus faecium) of 88%.
`O=C(Cc1ccccc1[N+](=O)[O-])NCB(O)O` showed an Activity [1] of 52%, a pIC50 [12] of 3.47 and an Activity [2] of 31%. It also gave an Activity (Streptococcus pneumoniae [8]) of 52%, an Activity [6] of 86% and an Activity (Staphylococcus aureus) of 85%. For the same compound, the Activity (Enterococcus faecium) was 84%.
With `O=C(NCB(O)O)c1ccccc1Cl` the pIC50 [7] was 4.07, the Activity [5] was 15% and the pIC50 [12] was 3.58. For the same compound, the Activity [11] was 31%, the Activity (Streptococcus pneumoniae [8]) was 20% and the Activity [4] was 70%. It also gave a pKi [10] of 4.38, an Activity (Staphylococcus aureus) of 81% and an Activity (Enterococcus faecium) of 97%.
In the case of `O=C(NCB(O)O)c1cccs1`, the Activity [5] was 73% and the Activity [11] was 66%.
In the case of `O=C(NCB(O)O)c1c(F)cccc1F`, the pIC50 [7] was 4.46, the Activity [1] was 6% and the pIC50 [12] was 3.04. For the same compound, the Activity [2] was 40%, the pIC50 [13] was 5.15 and the Activity (Streptococcus pneumoniae [8]) was 7%. The Activity [4] was 86%, the Activity (Staphylococcus aureus) was 91% and the Activity (Enterococcus faecium) was 88%.
`O=C(CCC1CCCC1)NCB(O)O` showed an Activity [1] of 71%, an Activity [2] of 79% and an Activity (Streptococcus pneumoniae [3]) of 59%. For the same compound, the Activity [4] was 98%, the Activity (Staphylococcus aureus) was 100% and the Activity (Enterococcus faecium) was 85%.
Work on `COc1ccc(C(=O)NCB(O)O)cc1` yielded an Activity [1] of 50%, an Activity [2] of 81% and an Activity (Streptococcus pneumoniae [3]) of 38%. The Activity (Streptococcus pneumoniae [8]) was 82%, the Activity [6] was 94% and the Activity (Staphylococcus aureus) was 92%. For the same compound, the Activity (Enterococcus faecium) was 81%.
In the case of `O=C(Cc1ccccc1Cl)NCB(O)O`, the Activity [1] was 57%, the pIC50 [12] was 3.19 and the Activity [2] was 26%. The Activity (Streptococcus pneumoniae [3]) was 24%, the Activity (Streptococcus pneumoniae [8]) was 96% and the Activity [6] was 90%. It also gave an Activity (Staphylococcus aureus) of 77% and an Activity (Enterococcus faecium) of 88%.
